# Measurements as given in ChEMBL document CHEMBL4330160, “Prenylated Indole Diterpene Alkaloids from a Mine-Soil-Derived Tolypocladium sp” (J Nat Prod, 2019).
# Activity calls are given as the source filed them. No cut-off for these calls is given here.
# Experiments:
# Fusarium oxysporum = assay: Antifungal activity against Fusarium oxysporum Schlecht after 3 to 7 days by microbroth dilution method; assay type: functional, organism-based
# Outline: (§1)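 Microbroth dilution with fungal cultures at 10^4 mycelia fragments/mL. Test samples and ketoconazole were 1 mg/mL DMSO stocks. 180 μL culture plus 20 μL stock in the first well gave 100 μg/mL final, followed by serial dilution. Run in triplicate, incubated at 28 °C for 3−7 days, and MIC determined.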
# Alternaria solani = assay: Antifungal activity against Alternaria solani Sorauer after 3 to 7 days by microbroth dilution method; assay type: functional, organism-based; outline: as §1
# Rhizoctonia solani = assay: Antifungal activity against Rhizoctonia solani after 3 to 7 days by microbroth dilution method; assay type: functional, organism-based; outline: as §1
# [1] = system: Alternaria sp. 'fragaria'; assay: Antifungal activity against Alternaria fragaria after 3 to 7 days by microbroth dilution method; assay type: functional; outline: as §1
# Corynespora cassiicola = assay: Antifungal activity against Corynespora cassiicola after 3 to 7 days by microbroth dilution method; assay type: functional
# Outline: (§2)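 Microbroth dilution with fungal inoculum at 10^4 mycelial fragments/mL. Stock solutions were 1 mg/mL in DMSO. 20 μL stock was added to 180 μL culture, giving a top final concentration of 100 μg/mL, then serially diluted, in triplicate. Plates were held at 28 °C for 3–7 days and read for MIC; ketoconazole was the positive control.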
# Alternaria alternata = assay: Antifungal activity against Alternaria alternata after 3 to 7 days by microbroth dilution method; assay type: functional; outline: as §2
# Botrytis cinerea = assay: Antifungal activity against Botrytis cinerea Pers. after 3 to 7 days by microbroth dilution method; assay type: functional; outline: as §2
# [2] = Antifungal activity against Cercospora personata after 3 to 7 days by microbroth dilution method; assay type: functional; conditions: Nothopassalora personata; outline: as §2
# Verticillium dahliae = assay: Antifungal activity against Verticillium dahliae Kleb after 3 to 7 days by microbroth dilution method; assay type: functional; outline: as §2
# Sclerotinia sclerotiorum = assay: Antifungal activity against Sclerotinia sclerotiorum after 3 to 7 days by microbroth dilution method; assay type: functional; outline: as §2
# Bacillus cereus = assay: Antibacterial activity against Bacillus cereus after 3 to 7 days by broth dilution assay; assay type: functional
# Staphylococcus aureus = assay: Antibacterial activity against Methicillin-resistant Staphylococcus aureus after 3 to 7 days by broth dilution assay; assay type: functional
# Outline: (§3)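 Modified broth dilution with bacterial suspensions at 10^6 CFU/mL. Test and ciprofloxacin control stocks were 1 mg/mL in DMSO. Serial dilution and MIC read-out followed the antifungal microdilution procedure.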
# A549 = assay: Cytotoxicity against human A549 cells after 48 hrs by CCK8 assay; assay type: functional, cell-based; conditions: A549, 48 h
# Outline: (§4)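 Cells grown in DMEM with 10% FBS at 37 °C, 5% CO2. Seeded at 5000 cells/well and left 16 h, then exposed to a range of concentrations in growth medium for 48 h. Viability read by CCK-8 absorbance as percent of untreated control. IC50 taken from a sigmoidal curve; camptothecin was the positive control.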
# Huh-7 = assay: Cytotoxicity against human HuH7 cells after 48 hrs by CCK8 assay; assay type: functional, cell-based; conditions: Huh-7, 48 h; outline: as §4
# LN-229 = assay: Cytotoxicity against human LN229 cells after 48 hrs by CCK8 assay; assay type: functional, cell-based; conditions: LN-229, 48 h; outline: as §4
# [3] = Cytotoxicity against human MGC cells after 48 hrs by CCK8 assay; assay type: functional, cell-based; outline: as §4
# MHCC97H = assay: Cytotoxicity against human MHCC97H cells after 48 hrs by CCK8 assay; assay type: functional, cell-based
# Outline: (§5)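 Cultured in DMEM with 10% FBS at 37 °C under 5% CO2. After a 16 h attachment, cells were treated with varying concentrations for 48 h. CCK-8 absorbance was expressed as percent of control and IC50 derived by sigmoidal curve fitting; camptothecin was the positive control.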
# LoVo = assay: Cytotoxicity against human LoVo cells after 48 hrs by CCK8 assay; assay type: functional, cell-based; outline: as §5
# MDA-MB-231 = assay: Cytotoxicity against human MDA231 cells after 48 hrs by CCK8 assay; assay type: functional, cell-based; conditions: MDA-MB-231, 48 h
# Outline: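 MDA231 cells kept in DMEM with 10% FBS at 37 °C, 5% CO2. Seeded at 10 000 cells/well and settled 16 h, then given graded concentrations for 48 h. Viability measured by CCK-8 absorbance relative to control cells, with IC50 from a sigmoidal fit; camptothecin served as the positive control.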
# Homo sapiens = species on record: Homo sapiens; assay: Cytotoxicity against human T1224 cells in patient-derived organoid model after 48 hrs by CCK8 assay; assay type: functional, cell-based
# Outline: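 Patient-derived HCC cells (50 000) were embedded in Matrigel, set 20 min at 37 °C, then grown 6–8 days in DMEM/F12 with B27, 0.01% BSA, 2 mM glutamine, penicillin/streptomycin, 10 ng/mL FGF basic, 50 ng/mL EGF and 50 ng/mL HGF to form organoids. Medium was changed every 2 days.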
# Micrococcus luteus = assay: Antibacterial activity against Micrococcus lysodeikticus after 3 to 7 days by broth dilution assay; assay type: functional
# Salmonella paratyphi = assay: Antibacterial activity against Bacterium paratyphosum after 3 to 7 days by broth dilution assay; assay type: functional, Salmonella enterica subsp. enterica serovar Paratyphi A; conditions: Salmonella enterica; outline: as §3
# Bacillus subtilis = assay: Antibacterial activity against Bacillus subtilis after 3 to 7 days by broth dilution assay; assay type: functional
# Klebsiella aerogenes = assay: Antibacterial activity against Enterobacter aerogenes after 3 to 7 days by broth dilution assay; assay type: functional
SMILES,Activity (Fusarium oxysporum),Activity (Alternaria solani),Activity (Rhizoctonia solani),MIC [1] [µg/mL],MIC (Staphylococcus aureus) [µg/mL],other results
CC(C)=C[C@H]1O[C@H]2[C@H]3O[C@@]34[C@H](CC[C@@]3(C)[C@@]4(O)CC[C@H]4Cc5c([nH]c6cccc(C[C@H](O)C(C)(C)O)c56)[C@@]43C)O[C@@H]2C(C)(C)O1,Active,Active,Active,6.25 to 50,,
CC(C)=CCc1cccc2[nH]c3c(c12)C[C@@H]1CC[C@@]2(O)[C@@]45O[C@@H]4[C@H](O)[C@@H](C(C)(C)O)O[C@H]5CC[C@]2(C)[C@@]31C,Active,Active,Active,6.25 to 50,12.5,MIC (Corynespora cassiicola): 6.25 to 25 µg/mL; MIC (Alternaria alternata): 6.25 to 25 µg/mL; MIC (Botrytis cinerea): 6.25 to 25 µg/mL; MIC [2]: 6.25 to 25 µg/mL; MIC (Verticillium dahliae): 6.25 to 25 µg/mL; MIC (Sclerotinia sclerotiorum): 6.25 to 25 µg/mL; MIC (Bacillus cereus): 25 µg/mL; IC50 (A549): 16.3 to 37.8 µM; IC50 (Huh-7): 16.3 to 37.8 µM; IC50 (LN-229): 16.3 to 37.8 µM; IC50 [3]: 16.3 to 37.8 µM; IC50 (MHCC97H): 16.3 to 37.8 µM; IC50 (LoVo): 16.3 to 37.8 µM; IC50 (MDA-MB-231): 16.3 to 37.8 µM; Activity (Homo sapiens): Active
CC(=O)N1CCN(c2ccc(OCC3COC(Cn4ccnc4)(c4ccc(Cl)cc4Cl)O3)cc2)CC1 (configuration not stated) [KETOCONAZOLE],,,,0.78,,MIC (Corynespora cassiicola): 0.78 to 1.56 µg/mL; MIC (Alternaria alternata): 0.78 to 1.56 µg/mL; MIC (Botrytis cinerea): 0.78 to 1.56 µg/mL; MIC [2]: 0.78 to 1.56 µg/mL; MIC (Verticillium dahliae): 0.78 to 1.56 µg/mL; MIC (Sclerotinia sclerotiorum): 0.78 to 1.56 µg/mL
CC(C)=CCc1cccc2[nH]c3c(c12)C[C@@H]1CC[C@]2(O)[C@](C)(CCC(=O)[C@@]24O[C@@H]4[C@@H]2O[C@H](C=C(C)C)OC(C)(C)[C@@H]2O)[C@@]31C,Active,Active,Active,,12.5 to 25,MIC (Bacillus cereus): 12.5 to 25 µg/mL; MIC (Micrococcus luteus): 12.5 to 25 µg/mL; MIC (Salmonella paratyphi): 12.5 to 25 µg/mL; MIC (Bacillus subtilis): 12.5 to 25 µg/mL; MIC (Klebsiella aerogenes): 12.5 to 25 µg/mL
CC(C)=C[C@H]1O[C@H]2[C@H]3O[C@@]34[C@H](CC[C@@]3(C)[C@@]4(O)CC[C@H]4Cc5c([nH]c6cc(C[C@H](O)C(C)(C)O)ccc56)[C@@]43C)O[C@@H]2C(C)(C)O1,Active,Active,Active,6.25 to 50,,
COC(C)(C)[C@@H](O)Cc1cccc2[nH]c3c(c12)C[C@@H]1CC[C@@]2(O)[C@@]45O[C@@H]4[C@H](O)[C@@H](C(C)(C)O)O[C@H]5CC[C@]2(C)[C@@]31C,Active,Active,Active,6.25 to 50,,
CC(C)=C[C@H]1O[C@H]2[C@H]3O[C@@]34[C@H](CC[C@@]3(C)[C@@]4(O)CC[C@H]4Cc5c([nH]c6cccc(C[C@H](O)C(C)(C)Cl)c56)[C@@]43C)O[C@@H]2C(C)(C)O1,Active,Active,Active,6.25 to 50,,
CC(C)(O)[C@@H](O)Cc1cccc2[nH]c3c(c12)C[C@@H]1CC[C@@]2(O)[C@@]45O[C@@H]4[C@@H]4O[C@H]([C@H]6OC6(C)C)OC(C)(C)[C@H]4O[C@H]5CC[C@]2(C)[C@@]31C,Active,Active,Active,6.25 to 50,,
O=C(O)c1cn(C2CC2)c2cc(N3CCNCC3)c(F)cc2c1=O [CIPROFLOXACIN],,,,,1.56,MIC (Bacillus cereus): 0.78 µg/mL; MIC (Micrococcus luteus): 0.78 to 1.56 µg/mL; MIC (Salmonella paratyphi): 0.78 to 1.56 µg/mL; MIC (Bacillus subtilis): 0.78 to 1.56 µg/mL; MIC (Klebsiella aerogenes): 0.78 to 1.56 µg/mL
CC[C@@]1(O)C(=O)OCc2c1cc1n(c2=O)Cc2cc3ccccc3nc2-1 [CAMPTOTHECIN],,,,,,IC50 (A549): 0.00032 to 0.0318 µM; IC50 (Huh-7): 0.00032 to 0.0318 µM; IC50 (LN-229): 0.00032 to 0.0318 µM; IC50 [3]: 0.00032 to 0.0318 µM; IC50 (MHCC97H): 0.00032 to 0.0318 µM; IC50 (LoVo): 0.00032 to 0.0318 µM; IC50 (MDA-MB-231): 0.00032 to 0.0318 µM
CC(C)(O)[C@H]1O[C@H]2CC[C@@]3(C)[C@@](O)(CC[C@H]4Cc5c([nH]c6cccc(C[C@H](O)C(C)(C)Cl)c56)[C@@]43C)[C@]23O[C@@H]3[C@@H]1O,Active,Active,Active,6.25 to 50,50,
CC(C)(Cl)[C@H](O)Cc1ccc2c3c([nH]c2c1)[C@@]1(C)[C@@H](CC[C@@]2(O)[C@@]45O[C@@H]4[C@@H]4O[C@H]([C@H]6OC6(C)C)OC(C)(C)[C@H]4O[C@H]5CC[C@@]21C)C3,Active,Active,Active,6.25 to 50,,
CC(C)(O)[C@H]1O[C@H]2CC[C@@]3(C)[C@@](O)(CC[C@H]4Cc5c([nH]c6cc(C[C@H](O)C(C)(C)Cl)ccc56)[C@@]43C)[C@]23O[C@@H]3[C@@H]1O,Active,Active,Active,6.25 to 50,,
